Experimental data as given in ChEMBL document CHEMBL1124458, “Electrophilic derivatives of purines as irreversible inhibitors of A1 adenosine receptors” (J Med Chem, 1989).

What was measured:
[1] = target: T1, Adenosine receptor A1 (Rattus norvegicus) (UniProt P25099); assay: Percentage inhibition of [125I]APNEA binding to adenosine A1 receptor from rat brain after 45 min incubation at 10 nM
T1 sequence (whole entry): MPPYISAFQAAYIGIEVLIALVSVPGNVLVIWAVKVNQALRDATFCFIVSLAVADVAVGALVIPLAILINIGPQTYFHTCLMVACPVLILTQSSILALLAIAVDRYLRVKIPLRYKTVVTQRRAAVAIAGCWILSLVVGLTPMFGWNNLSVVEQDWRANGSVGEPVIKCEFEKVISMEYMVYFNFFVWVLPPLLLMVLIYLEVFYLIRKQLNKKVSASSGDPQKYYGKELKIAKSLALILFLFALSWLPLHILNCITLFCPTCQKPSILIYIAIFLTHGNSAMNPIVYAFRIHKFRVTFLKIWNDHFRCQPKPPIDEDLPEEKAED
Summary of the method: (§1)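 Rat cerebral cortex membranes pretreated with adenosine deaminase (0.5 unit/mL, 20 min, 37 °C). Incubated with ligand at the stated concentration for 45 min at 37 °C, then washed three times in Tris/MgCl2/EDTA buffer pH 8.26 with 0.02% Chaps. Then 10⁻⁴ M IBMX for 18 h at 25 °C, washed twice and deaminase-treated again. Untreated membranes went through every step as controls.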

[2] = target: T1, Adenosine receptor A1 (Rattus norvegicus); assay: Percentage inhibition of [125I]APNEA binding to Adenosine A1 receptor from rat brain after 45 min incubation at 10 nM; summary of the method: as §1
[3] = target: T2, Adenosine receptors; A1 & A2 (Rattus norvegicus) (UniProt P29276+P25099+P30543); assay: Relative affinities for Adenosine A2 and Adenosine A1 receptors; type: protein assay
[4] = target: T1, Adenosine receptor A1 (Rattus norvegicus); assay: Percentage inhibition of [125I]APNEA binding to adenosine A1 receptor from rat brain after 45 min incubation at 1 nM; summary of the method: as §1
Adenosine A2 receptor [5] = target: T3, Adenosine A2 receptor (Rattus norvegicus, UniProt P29276+P30543); assay: Inhibition of [3H]N-ethyladenosine-5'-uronamide binding to Adenosine A2 receptor of rat striatal membrane
[6] = target: T1, Adenosine receptor A1 (Rattus norvegicus); assay: Percentage inhibition of [125I]APNEA binding to adenosine A1 receptor from rat brain after 45 min incubation at 500 nM
Summary of the method: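 Adenosine deaminase-treated rat cerebral cortex membranes were exposed to the ligand for 45 min at 37 °C. They were washed three times, held in buffer with 10⁻⁴ M IBMX for 18 h at 25 °C, washed and re-treated with deaminase. Residual sites were measured by 125I-APNEA saturation (0.1–2.5 nM) against untreated membranes carried through the same procedure.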

Adenosine receptor A1 [7] = target: T4, Adenosine receptor A1 (Rattus norvegicus, UniProt P25099); assay: Affinity for A1 adenosine receptor using [3H]-N6 -(phenylisopropyl)-adenosine (R)-[3H]-PIA in rat brain; type: tissue-based
T4 sequence (P25099 whole entry): T1 sequence (whole entry)
Summary of the method: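 Rat cerebral cortex membranes pretreated with adenosine deaminase (0.5 unit/mL, 20 min, 37 °C). Competition against 1 nM (R)-[3H]PIA over a range of ligand concentrations, in triplicate, in at least three experiments. […] For irreversible ligands the value is an apparent Ki.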

Adenosine receptor A1 [8] = target: T5, Adenosine receptor A1 (Bos taurus, UniProt P28190); assay: Affinity for Adenosine A1 receptor using [125I]APNEA in calf brain.
T5 sequence (P28190 whole entry): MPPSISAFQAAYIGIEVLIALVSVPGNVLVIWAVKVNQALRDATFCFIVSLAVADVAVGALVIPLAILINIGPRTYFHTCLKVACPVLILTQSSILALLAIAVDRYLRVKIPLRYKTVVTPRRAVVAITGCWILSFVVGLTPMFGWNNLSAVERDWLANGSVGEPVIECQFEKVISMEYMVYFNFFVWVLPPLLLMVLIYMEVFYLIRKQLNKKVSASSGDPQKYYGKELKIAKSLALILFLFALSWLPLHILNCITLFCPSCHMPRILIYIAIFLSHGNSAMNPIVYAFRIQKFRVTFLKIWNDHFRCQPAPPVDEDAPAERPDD
Summary of the method: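 Bovine cerebral cortex membranes were pretreated with adenosine deaminase (0.5 unit/mL, 20 min, 37 °C). Membranes (40 µg) were incubated with 125I-APNEA and competitor for 1 h at 37 °C. Separation was by dilution in cold Tris-HCl/MgCl2/EDTA buffer, pH 8.26, with 0.02% Chaps, then glass-filter filtration and gamma counting. Nonspecific binding was defined with 10⁻⁵ M (R)-PIA.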

Adenosine receptor A1 [9] = target: T4, Adenosine receptor A1; assay: Affinity for adenosine A1 receptor using [3H]-N6 -(phenylisopropyl)-adenosine (R)-[3H]-PIA in rat brain.; type: tissue-based
Summary of the method: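 Rat cerebral cortex membranes were incubated with 1 nM (R)-[3H]PIA and a range of competitor concentrations. Each point was run in triplicate, in at least three separate experiments.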

Adenosine A2 receptor [10] = target: T3, Adenosine A2 receptor; assay: Inhibitory affinity for adenosine A2 receptor using [3H]N-ethyladenosine-5'-uronamide; type: protein assay
[11] = target: T2, Adenosine receptors; A1 & A2 (Rattus norvegicus); assay: Selectivity ratio between Ki for adenosine A2 and A1 receptors; type: protein assay

For `O=C(Cc1ccc(NC(=O)Cc2ccc(Nc3ncnc4c3ncn4C3O[C@H](CO)[C@@H](O)[C@H]3O)cc2)cc1)NCC/N=C(\S)Nc1cccc(N=C=S)c1` (stereo partly specified), the inhibition [1] was greater than 90%, the inhibition [2] was greater than 90% and the Ratio [3] was 203. For the same compound, the inhibition [4] was 62% and the Ki (Adenosine A2 receptor [5]) was 0.176 µM.
For `CCCn1c(=O)c2nc(-c3ccc(OCC(=O)NCC=O)cc3)[nH]c2n(CCC)c1=O`, the inhibition [6] was 0%, the Ki (Adenosine receptor A1 [7]) was 0.266 µM and the Ki (Adenosine receptor A1 [8]) was 0.00317 µM.
`O=C(Cc1ccc(NC(=O)Cc2ccc(Nc3ncnc4c3ncn4C3O[C@H](CO)[C@@H](O)[C@H]3O)cc2)cc1)NCC/N=C(\S)Nc1ccc(S(=O)(=O)[O-])cc1.[Na+]` (stereo partly specified) was tested, and the Ki (Adenosine receptor A1 [9]) was 0.0511 µM, the Ki (Adenosine A2 receptor [10]) was 0.07 µM and the Ratio [11] was 1.37.
